# Assay outcomes as filed in PubChem BioAssay.
# m5-HT2A agonist: activates the mouse 5-HT2A serotonin receptor. P35363. CHO-K1 mHTR2A beta-arrestin complementation, luminescence; percent of 30 µM serotonin response. activation, % at 7.6 µM. hit rate 0.66% among 360,000. AID 624169;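 active means activation above a run cutoff, the mean activation of all tested compounds plus 3 SD, cut at about 14% in these data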;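 further: 0% = plate median of compound wells and 100% = 30 µM serotonin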
# APJ antag: blocks the human apelin receptor APJ. AID 2521. CHO-K1 APJ beta-arrestin complementation, luminescence. hit rate 0.32% among 330,000. inhibition, % at 20 µM. P35414;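 active means inhibition above about 40% at 20 µM, limit read from the data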;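 further: cells challenged with 10 nM apelin-13 agonist together with compound; plate controls were apelin-13 plus DMSO wells for no effect and DMSO wells lacking apelin-13 for full effect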
# EBI2 antag: blocks human EBI2 receptor beta-arrestin signaling | P32249 | EBI2 beta-arrestin recruitment, luminescence, 7a,25-OHC stimulated | inhibition, % at 5 µM | hit rate 0.81% among 360,000 | AID 651636; in the data active means inhibition above about 38%;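 further: enzyme fragment complementation signal reports receptor beta-arrestin coupling in cells; 0% = agonist plus DMSO wells and 100% = wells without agonist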
# APJ ag: agonists of human APJ apelin receptor; P35414; CHO-K1 APJ PathHunter beta-arrestin, luminescence; 0% DMSO wells, 100% apelin; activation, % at 20 µM; hit rate 0.11% among 330,000; AID 2520;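 active means activation more than six SD over the plate average, tested at 20 µM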;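 further: 0% = DMSO alone and 100% = apelin-13 at 10 nM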
#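 Test system: CHO-K1 APJ beta-arrestin complementation cell line | Compound: Single test compound dose, 20 µM final, 1% DMSO | Incubation: Compound 90 min 25 °C, reagent 1 h | Measured by: beta-gal luminescence | Read-out basis: APJ–arrestin association signal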
# CXCR6 inh: inhibitors of human CXCR6 receptor. AID 602244. CHO-K1 PathHunter CXCR6 beta-arrestin, luminescence. inhibition, % at 20 µM. hit rate 0.36% among 360,000; in the data active means inhibition above about 34%, passing the limit was not always enough;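 further: antagonist mode with CXCL16 agonist at 10 nM final; 0% = 10 nM CXCL16 with DMSO and 100% = unstimulated wells without agonist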
# CCR6 antag: antagonists of human CCR6 receptor; P51684; CHO-K1 CCR6 PathHunter beta-arrestin, luminescence, CCL20-stimulated; inhibition, % at 20 µM; hit rate 0.49% among 340,000;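 active means compounds whose inhibition of the agonist-driven luminescence signal at 20 µM reaches about 50%, limit read from the data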;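 further: cells stimulated with CCL20 at 14 nM final; plate controls were DMSO with CCL20 for no effect and DMSO without agonist for full effect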
# OPRM1 ag: counter-screen for mouse HTR2A agonists: human mu opioid receptor agonists; shares compounds with m5-HT2A agonist; U2OS OPRM1 beta-arrestin PathHunter, luminescence; DMSO 0%, DAMGO 9.3 µM 100%; activation, % at 9.3 µM; hit rate 5.3% among 2,300; AID 624380;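 active means mean activation above the mean of DMSO-only wells plus 3 SD, cut at about 0.5% in these data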
# Target sequence (P35372 whole entry, looked up): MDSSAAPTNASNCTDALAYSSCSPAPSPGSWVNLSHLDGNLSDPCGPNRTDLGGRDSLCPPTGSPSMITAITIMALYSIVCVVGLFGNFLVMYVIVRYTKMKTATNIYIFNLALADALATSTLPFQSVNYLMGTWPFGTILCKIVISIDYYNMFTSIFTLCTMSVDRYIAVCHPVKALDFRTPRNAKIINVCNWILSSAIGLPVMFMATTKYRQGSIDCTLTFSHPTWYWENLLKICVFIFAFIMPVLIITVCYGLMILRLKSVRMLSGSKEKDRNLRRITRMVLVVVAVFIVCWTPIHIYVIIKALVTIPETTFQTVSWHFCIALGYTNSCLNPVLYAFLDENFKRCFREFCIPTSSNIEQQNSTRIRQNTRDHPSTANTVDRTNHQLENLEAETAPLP
# m5-HT2A ag conf: mouse HTR2A agonism confirmed | shares compounds with m5-HT2A agonist | hit rate 19% among 2,300 | CHO-K1 PathHunter beta-arrestin recruitment, luminescence; DMSO 0%, 30 µM serotonin 100% | activation, % at 7.6 µM;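 active means mean activation across triplicates above the hit threshold derived in the original primary screen, cut at about 15% in these data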
# Active calls of the source: *; . = no result shown; ! = not active in a repeat. Sampled rows, rich in hits. Any-hit rate of the full collection: about 2.1%.
SMILES,m5-HT2A agonist,APJ antag,EBI2 antag,APJ ag,CXCR6 inh,CCR6 antag,OPRM1 ag,m5-HT2A ag conf
O=C(C(=Cc1ccc(F)cc1)c1ccccc1)c1ccc(O)cc1,-2.4,.,-3.1,.,0.3,12.5,.,.
O=[N+]([O-])c1cccc(-c2ccc(/C=N/NC(=S)NCc3ccco3)o2)c1,19.9*,17.0,-4.5,-0.5,6.5,6.3,0.2,-1.5
Cc1ccc(C)c2[nH]c(=O)c(CCNC(=O)c3ccco3)cc12,18.6*,9.9,-1.0,-9.1,-4.1,10.2,-0.2,2.4
CCCNC(=O)c1cc(C2CCCCN2C(=O)c2cc(OC)c(C)c(OC)c2)on1 (stereo unspecified),16.5*,.,-8.7,.,0.9,.,-0.6,-3.8
CCOc1cc(C(=O)NCC(=O)N/N=C/c2sccc2C)cc(OCC)c1OCC,16.7*,9.2,-1.8,-1.5,-16.0,-2.9,-0.7,-5.2
O=C(O)c1cc(N/N=C/c2c(O)ccc3ccccc23)ccc1Cl,-2.6,1.3,0.4,-2.9,-7.4,0.5,.,.
O=C1NC(=O)C(Cc2cccc(Oc3ccccc3)c2)S1 (stereo unspecified),15.0*,10.3,-7.9,-2.5,-2.0,-5.7,-0.6,0.3
O=C(C1=C[C@@H](c2ccc(C(F)(F)F)cc2)C[C@@H](OCc2ccc(CO)cc2)O1)N1CCN(Cc2ccc3c(c2)OCO3)CC1,-1.9,0.5,36.1,6.7,6.0,6.6,.,.
Cc1nc2ccccc2n1CC(O)COc1ccccc1Cl (stereo unspecified),-4.6,1.5,-3.7,-2.8,-11.8,13.9,.,.
Cc1ccsc1CN1CCN(c2ccccn2)CC1,34.8*,34.6,-2.8,-3.7,5.2,17.5,-0.6,97.9*
CCOC(=O)[C@H]1[C@H]2COc3ccc(OC)cc3[C@@H]2N2C(=O)[C@H](C)NC(=O)[C@@]12C,20.1*,10.2,-0.5,-0.4,9.9,-3.3,-0.5,-1.9
O=C(NCc1ccc2c(c1)OCO2)C1CCC(CNc2c(N3CCCC3)c(=O)c2=O)CC1 (stereo unspecified),14.4*,-5.3,6.0,-1.0,2.5,11.4,-0.5,-2.3
COc1ccc(-n2nc(C(=O)NCC(=O)N3CCC(C)CC3)c3ccccc3c2=O)cc1,14.8*,21.2,-0.7,-0.5,-7.7,6.1,-0.2,-1.0
O=C(Cc1ccc(NC(=O)C2CCCN(C(=O)C3CCC3)C2)cc1)Nc1ccc(C(=O)N2CCOCC2)cc1 (stereo unspecified),17.1*,.,-11.0,.,2.3,-3.2,0.0,1.4
N#Cc1ccc(OCC(=O)N2CCN(C(=O)c3ccco3)CC2)cc1,2.3,-3.2,0.0,1.1,2.0,8.0,.,.
CCCCCCn1cc(CN2CC(N3CCSCC3)CS2(=O)=O)nn1 (stereo unspecified),0.2,.,0.5,.,-0.5,.,.,.
CN1CCc2c(sc3c2c(=O)n(-c2cccc(Cl)c2)c2nncn32)C1,23.0*,0.4,-32.7,-1.2,2.3,0.4,0.3,2.0
CCOC(=O)[C@H](CCc1ccccc1)N[C@@H](C)C(=O)N1[C@H](C(=O)O)C[C@@H]2CCC[C@@H]21,43.9*,4.3,-10.7,-2.7,-2.7,11.9,-0.6,-0.8
COc1ccc(OC)c(NC(=O)CSc2nc3[nH]c(=O)cc(O)c3s2)c1,-2.1,-20.2,7.3,-3.8,-1.9,1.1,.,.
CN(C)N1C(=O)CC(C)(c2ccc([N+](=O)[O-])cc2)C1=O (stereo unspecified),-2.9,-33.5,-5.1,-0.8,2.3,-8.4,.,.
CCCCc1oc2c(c(=O)c1C)C(=O)CC(c1ccccc1)C2 (stereo unspecified),1.8,-11.7,-6.4,2.3,-0.8,12.2,.,.
O=C(Cc1ccccc1)Nc1cc(Cl)ccc1Sc1ccccc1,5.7,-5.2,17.6,-4.3,9.4,34.2,.,.
COC(=O)COc1ccc(S(=O)(=O)NCc2ccco2)cc1Cl,1.5,-23.1,-2.7,-7.4,3.1,-1.3,.,.
O=S(=O)(Nc1cccc(-n2cnnn2)c1)c1cccc(Cl)c1,9.3,8.9,1.0,-1.6,-3.2,6.5,.,.
CC(C)c1ccc(CNc2ccc([N+](=O)[O-])cn2)cc1,7.4,-4.7,12.8,1.5,4.5,28.5,.,.
SMILES,m5-HT2A agonist,APJ antag,EBI2 antag,APJ ag,CXCR6 inh,CCR6 antag,OPRM1 ag,m5-HT2A ag conf
COc1cc(/C=C2\SC(=O)N(CCNC(=O)c3c(C)noc3C)C2=O)cc(OC)c1OC,20.8*,9.7,5.9,0.5,-0.8,4.8,-0.3,-2.4
Cc1noc(C)c1CN1C(=O)c2ccc([N+](=O)[O-])cc2C1=O,4.1,-5.6,-11.8,5.1,-0.5,1.0,.,.
CCCCN(CC)C(=O)Cn1ncc2c1-c1cc(C)ccc1OC2,16.5*,3.9,3.7,-1.5,0.5,11.5,-0.6,-0.6
O=[N+]([O-])c1ccc2ncnc(N3CCN(Cc4ccc5c(c4)OCO5)CC3)c2c1,31.4*,-11.5,11.5,3.1,-13.5,3.9,-0.3,72.8*
Cc1cc(/C=C(\C#N)C(=O)NC2CCCCCC2)c(C)n1C,18.5*,-2.1,15.2,-8.8,1.4,7.5,0.1,2.8
Cc1cc(N/N=C/c2ccc(O)c(C)c2O)nc(-c2ccccc2O)n1,20.1*,.,-11.3,.,-6.4,-45.2,0.5,64.6*
Cc1ccc(F)cc1-c1nc(NCC2CC2)nc2ccsc12,15.9*,.,9.1,.,7.7,.,-0.2,0.5
COc1cc2c(cc1OC)C1=C(C#N)CC/C(=N\S(=O)(=O)c3cccc(Cl)c3)N1CC2,-4.4,-8.3,4.7,-1.6,12.1,6.9,.,.
O=C1C(=O)c2ccccc2C(O)=C1c1cccc([N+](=O)[O-])c1,20.4*,32.1,2.6,-7.8,18.5,34.8,-0.8,-5.0
COc1ccc(CNC(=O)c2ccc(C(C)C)cc2)cc1,15.4*,-4.9,28.4,-2.5,1.5,11.6,0.4,2.6
CCc1ccccc1NC(=O)CN1CCN(CC(=O)Nc2ccc(-c3ccccc3)cc2)CC1,4.8,-1.2,6.4,-0.2,-0.7,17.6,.,.
O=C(Cc1cc(C(F)(F)F)cc(C(F)(F)F)c1)Nc1c(-c2ccccc2)[nH][nH]c1=O,28.1*,.,-4.6,.,.,.,-0.6,-2.4
CCC(=O)Nc1ccc(NC(=O)CCc2ccccc2)cn1,-4.4,11.6,-15.2,0.4,4.3,1.4,.,.
COCCNc1nc(-c2cc(-c3ccc(Cl)cc3)on2)cc(C(C)C)n1,16.1*,-13.1,10.2,-2.1,-4.0,2.7,-0.7,-2.7
O=C(Nc1cccc(F)c1)N1CCN(C/C=C/c2ccccc2)CC1,-4.3,-25.9,22.1,2.9,-0.4,8.9,.,.
COc1ccc(CCC(=O)OCC(=O)c2c(N)n(CC(C)C)c(=O)n(C)c2=O)cc1,17.2*,6.0,-18.0,12.5,-9.0,1.8,-0.5,-1.3
O=C(Nc1cccnc1)/C(N=Nc1ccc(Cl)c(C(F)(F)F)c1)=C(\O)c1ccccc1,4.9,-12.5,8.0,-2.4,1.5,-2.9,.,.
